# PfGluPho inh: PfG6PD (Plasmodium falciparum) enzyme inhibition. inhibition, % at 20 µM. PfGluPho enzyme, NADPH resazurin-diaphorase fluorescence. AID 504690. actives 0.78% (n = 350,000);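 active = inhibition reaching at least a set limit at 20 µM in the primary screen, cut at about 59% in these data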
# APJ ag: agonists of human APJ apelin receptor; P35414; CHO-K1 APJ PathHunter beta-arrestin, luminescence; 0% DMSO wells, 100% apelin; activation, % at 20 µM; actives 0.11% (n = 330,000); AID 2520;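 active = activation more than six SD over the plate average, tested at 20 µM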
# Target sequence (P35414 whole entry, looked up): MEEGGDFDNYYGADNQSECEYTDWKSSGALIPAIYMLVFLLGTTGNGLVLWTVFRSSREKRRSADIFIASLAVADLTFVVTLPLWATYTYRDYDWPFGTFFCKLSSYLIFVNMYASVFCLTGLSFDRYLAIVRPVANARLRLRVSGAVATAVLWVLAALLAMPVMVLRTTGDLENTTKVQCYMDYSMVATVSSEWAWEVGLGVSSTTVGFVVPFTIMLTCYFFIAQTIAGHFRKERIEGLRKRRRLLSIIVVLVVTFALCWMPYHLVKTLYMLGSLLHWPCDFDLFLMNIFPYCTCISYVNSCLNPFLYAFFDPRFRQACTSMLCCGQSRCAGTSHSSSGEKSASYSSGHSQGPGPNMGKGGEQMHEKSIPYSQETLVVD
#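 assay system = CHO-K1 APJ beta-arrestin complementation cell line | input = cell density 1000 per well | dosing = compound 20 µM once, DMSO 1% | timing = compound 90 min 25 °C, reagent 1 h | measured by = luminescence from split beta-galactosidase complementation, Galacton Star/Emerald II substrate | read-out basis = APJ agonist activity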
# CXCR6 inh: blocks human CXCR6 beta-arrestin recruitment; CHO-K1 PathHunter CXCR6 beta-arrestin, luminescence; inhibition, % at 20 µM; actives 0.36% (n = 360,000); in the data active = inhibition above about 34%, passing the limit was not always enough;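 note: antagonist mode with CXCL16 agonist at 10 nM final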
# APJ antagonist: APJ receptor antagonism. actives 0.32% (n = 330,000). P35414. inhibition, % at 20 µM. CHO-K1 APJ beta-arrestin complementation, luminescence;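 active = inhibition above about 40% at 20 µM, limit read from the data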;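 note: cells challenged with 10 nM apelin-13 agonist together with compound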
# Beta2AR agonist: agonists of human beta-2 adrenergic receptor inducing internalization. Am2.2-beta2AR cells, FAP receptor internalization, flow cytometry. response, % (test concentration not listed). actives 0.43% (n = 340,000). AID 504454;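 active = response above a set limit, near 3 SD of response in nonfluorescent compounds, cut at about 42% in these data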
# CCR6 antagonist: antagonists of human CCR6 receptor | P51684 | CHO-K1 CCR6 PathHunter beta-arrestin, luminescence, CCL20-stimulated | inhibition, % at 20 µM | actives 0.49% (n = 340,000) | AID 493098;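 active = compounds whose inhibition of the agonist-driven luminescence signal at 20 µM reaches about 50%, limit read from the data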;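 note: cells stimulated with CCL20 at 14 nM final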
# Hits are given with their value; - = inactive; . = no result given; ! = a repeat was not active. Rows were chosen to be rich in hits. Some 1.7% of all compounds tested hit in one or more screens of this group.
SMILES,PfGluPho inh,APJ ag,CXCR6 inh,APJ antagonist,Beta2AR agonist,CCR6 antagonist
CC(C)(C)NC(=O)NC(=O)COC(=O)Cc1c(Cl)cccc1Cl,-,-,-,-,-,-
CC(C)COc1ccc(C(=O)Nc2sc3c(c2C(=O)O)CC(C)(C)OC3)cc1,-,-,-,-,-,-
NC(=S)NN=C(c1ccc(Br)cc1)C1CC1,-,.,-,.,-,-
CSc1nc2c(c(=O)[nH]1)CCCC2,-,-,-,-,-,-
CC12CCC(=O)N1C(C(=O)NCc1ccccc1Cl)CS2 (stereo unspecified),-,-,-,-,-,-
COc1ccc(N/N=C(/N=Nc2nc(C)cc(=O)[nH]2)c2ccccc2)cc1,-,-,33,-,-,-
COc1ccc(C(=O)/C=C/C(=O)N(CC(=O)NC2CCCCC2)Cc2ccccc2OC)c(O)c1,-,.,64,.,95,84
COc1ccccc1NS(=O)(=O)c1cc([N+](=O)[O-])ccc1N/N=C/c1sc(N2CCOCC2)nc1-c1ccccc1,-,.,44,.,-,63
CCN(CC)CCCN1C(=O)C(O)=C(C(=O)c2ccco2)C1c1ccc(OC(C)C)cc1 (stereo unspecified),-,-,-,-,-,93
NS(=O)(=O)c1ccc(Nc2ccc([N+](=O)[O-])c3nonc23)cc1,-,-,-,-,-,63
CN(C)CCCNC(=S)NCC(c1ccc(Cl)cc1Cl)c1c[nH]c2ccccc12 (stereo unspecified),-,-,-,-,47,-
Cc1cc(-c2nsc(=O)o2)c(S(C)(=O)=O)s1,67.9,-,-,-,-,-
COc1ccc2nc(Nc3sc4c(c3C(N)=O)CCCC4)sc2c1,67,-,-,-,-,-
N#CC1=C(N)C2=CCCC[C@H]2[C@H](c2ccc(Br)cc2)C1(C#N)C#N,-,.,46,.,-,68
O=C(CN1C(=O)NC2(CCCCC2)C1=O)NNC(=O)C1CC1,-,-,-,-,-,-
O=C(NCc1ccccc1)c1ccc(NC(=O)C2CCCO2)cc1 (stereo unspecified),-,-,-,-,-,-
CC[C@]12C(=O)N(C)C[C@H]([C@@H]3C(=O)N(Cc4ccccc4)C(=O)[C@@H]31)N2C(=O)c1ccc(C(C)(C)C)cc1,-,.,-,.,-,-
Cc1ccc(S(=O)(=O)N2[C@@H](c3ccccc3F)C(C(=O)O)=CC[C@H]2c2ccc3c(c2)OCO3)cc1,-,-,-,-,-,-
COc1ccc2oc(C)c(C(N)=O)c2c1,-,-,-,-,-,-
CSc1nc(=S)c2[nH]c(=S)[nH]c2[nH]1,88,.,-,.,-,-
COc1ccc(/C=C/C(=O)c2ccc([N+](=O)[O-])o2)cc1,-,-,-,-,59,-
O=Cc1cccc(OCc2cccc3ccccc23)c1,-,-,-,-,71,-
COC(=O)[C@@]1(Cc2ccc(F)cc2)[C@H]2c3cc(C(=O)N(C)C)n(CCc4c[nH]c5ccc(O)cc45)c3C[C@H]2CN1C(=O)c1ccccc1,.,.,-,.,.,.
COc1ccc(Cl)cc1NS(=O)(=O)c1cccc(C(=O)N2CC(C)OC(C)C2)c1 (stereo unspecified),-,-,-,-,-,-
N#CC(c1ccccc1)C(CC(=NO)c1ccccc1)c1ccccc1 (stereo unspecified),-,.,-,.,.,.
SMILES,PfGluPho inh,APJ ag,CXCR6 inh,APJ antagonist,Beta2AR agonist,CCR6 antagonist
O=S(=O)(c1ccsc1)N1CC=C(c2ccccc2)CC1,-,-,-,-,-,-
c1ccc(/N=C2\N=C(Nc3ccccn3)c3ccccc32)nc1,-,-,-,-,-,56
COc1cccc(/C=N/Nc2nc(Nc3ccc([N+](=O)[O-])cc3)nc(N3CCCC3)n2)c1O,-,-,45,-,-,69
COc1cccc(C(C)(O)c2nc(-c3ccc(OC)nc3)cs2)c1 (stereo unspecified),.,.,-,.,.,.
CC(=O)Nc1ccc(N=Cc2c(O)c(C(=O)Nc3ccccc3)cc3ccccc23)cc1,-,-,.,-,.,-
Nc1c(N2CCCC2)cc(Cl)c2nonc12,-,-,-,-,-,-
O=C1Nc2ccccc2C1=Nc1ccc(Cl)cc1,-,.,-,.,-,65
N#C/C(=N\Nc1ccc([N+](=O)[O-])cc1)C(N)=S,-,-,53,69,-,69
Cn1nc(C(=O)Nc2nc3ccccc3[nH]2)c2ccccc2c1=O,-,-,-,-,56,-
CCOC(=O)C1=NN(C(=O)c2ccc(C)cc2)C(O)(c2ccc(Cl)cc2)C1 (stereo unspecified),-,-,-,-,-,-
O=C(OCn1ncc(Br)c(Br)c1=O)c1ccc(F)cc1,-,-,47,-,78,-
CCCC(=O)N1CCC1(C)C(=O)Nc1cc(C)ccc1C (stereo unspecified),.,.,-,.,.,.
Cc1ccc(C(c2cc(Cl)c3cccnc3c2O)N2CCN(C)CC2)cc1 (stereo unspecified),-,-,-,-,-,57
Cc1cccc(N2CCN(C(=O)Cn3sc4nc(C)cc(C)c4c3=O)CC2C)c1 (stereo unspecified),105,-,-,-,-,72
O=C(N/N=C\c1cc([N+](=O)[O-])ccc1N1CCOCC1)c1ccccn1,-,-,-,-,-,-
COc1ccc(CCNC(=O)CSc2nc3[nH]c(=O)cc(O)c3s2)cc1,-,-,-,-,-,-
O=[N+]([O-])c1ccc(N/N=C/c2ccc[nH]2)cc1,81,.,-,.,-,55
CCCCN1C(=O)C(CC(=O)NC2CCCC2)CC(C(=O)N2CCCCCC2)=C1C (stereo unspecified),.,.,-,.,.,.
COc1ccc(N2CCN(C(=O)CN(Cc3ccc(Cl)cc3)S(C)(=O)=O)CC2)cc1,-,-,71,-,-,-
Cc1ccc(C2=NOC(=O)/C2=C\c2ccc(C)o2)cc1,-,-,-,-,56,-
O=C(OCn1ncc(Br)c(Br)c1=O)c1ccccc1Cl,-,-,49,-,49,-
CN=c1scc(-c2ccccc2F)n1/N=C/c1ccc(O)c(O)c1O,-,.,-,.,101,-
Oc1[nH]c2ccccc2c1N=Nc1ccccn1,-,.,-,.,-,-
CCCNC(=O)C1(C)CCCN(C(=O)c2cccc(Cl)c2)C1 (stereo unspecified),.,.,-,.,.,.
Cc1cccc2c(N=Nc3ccc(S(=O)(=O)Nc4cccc(Cl)c4)cc3[N+](=O)[O-])c(O)[nH]c12,-,-,-,-,-,58
SMILES,PfGluPho inh,APJ ag,CXCR6 inh,APJ antagonist,Beta2AR agonist,CCR6 antagonist
C=CC(C)n1c(Br)nc2c1c(=O)[nH]c(=O)n2C (stereo unspecified),-,-,-,-,-,-
O=C(NN=C1CCCC1)c1[nH]c2ccc(Cl)cc2c1-c1ccccc1,-,-,-,-,-,-
CC(C)(C)C(=O)NC(=S)NNC(=O)C(c1ccccc1)c1ccccc1,-,-,72,-,-,79
O=CC1=C(c2ccccc2)Oc2ccccc2O1,-,-,-,-,67,-
COc1cc(C(CC(=O)Nc2ncccc2C)N2Cc3ccccc3C2=O)cc(OC)c1OC (stereo unspecified),-,-,-,-,-,-
O=C(/C=C/c1cccnc1)/C=C/c1cccnc1,-,.,-,.,67,59
